# From the M2OR odorant receptor database
# Columns and labels:
# Conditions in all cases: stereoisomer not certain
# [1] = target: T1, OR2B11 (Homo sapiens) (UniProt Q5JQS5)
# T1 sequence (whole entry): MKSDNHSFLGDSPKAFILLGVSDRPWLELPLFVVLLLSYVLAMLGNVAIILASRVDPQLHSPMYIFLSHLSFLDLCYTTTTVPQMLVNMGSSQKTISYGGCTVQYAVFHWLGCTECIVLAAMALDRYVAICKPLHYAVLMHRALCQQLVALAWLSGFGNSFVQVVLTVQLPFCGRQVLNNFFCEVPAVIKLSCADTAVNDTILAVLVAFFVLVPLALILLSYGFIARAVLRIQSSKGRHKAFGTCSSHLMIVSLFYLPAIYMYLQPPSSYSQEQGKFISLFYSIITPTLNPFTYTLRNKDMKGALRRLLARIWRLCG
# Procedure, shortened: (§1)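 Transient luciferase assays in mammalian cell lines were common, though methods varied by source. The values come from published papers and their supplementary material, with extra details from the original authors when needed. Responsive refers to a measured signal the original authors judged statistically different from baseline, and non-responsive (inactive) to the remainder.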
# [2] = target: OR2B2 (Homo sapiens) (UniProt Q9GZK3)
# Procedure, shortened: as §1
# [3] = target: OR2B6 (Homo sapiens) (UniProt P58173)
# Procedure, shortened: as §1
# [4] = target: T2, OR2C1 (Homo sapiens) (UniProt O95371)
# T2 sequence (whole entry): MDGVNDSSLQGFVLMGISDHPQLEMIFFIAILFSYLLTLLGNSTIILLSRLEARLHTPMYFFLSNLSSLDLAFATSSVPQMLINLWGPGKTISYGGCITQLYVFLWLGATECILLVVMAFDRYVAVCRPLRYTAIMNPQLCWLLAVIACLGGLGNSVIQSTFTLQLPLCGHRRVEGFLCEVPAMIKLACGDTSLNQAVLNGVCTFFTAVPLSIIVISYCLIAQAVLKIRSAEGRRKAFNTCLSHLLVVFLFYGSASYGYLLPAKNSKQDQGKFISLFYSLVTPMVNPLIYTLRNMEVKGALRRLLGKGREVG
# Procedure, shortened: as §1
# [5] = target: T3, OR2B3 (Homo sapiens) (UniProt O76000)
# T3 sequence (whole entry): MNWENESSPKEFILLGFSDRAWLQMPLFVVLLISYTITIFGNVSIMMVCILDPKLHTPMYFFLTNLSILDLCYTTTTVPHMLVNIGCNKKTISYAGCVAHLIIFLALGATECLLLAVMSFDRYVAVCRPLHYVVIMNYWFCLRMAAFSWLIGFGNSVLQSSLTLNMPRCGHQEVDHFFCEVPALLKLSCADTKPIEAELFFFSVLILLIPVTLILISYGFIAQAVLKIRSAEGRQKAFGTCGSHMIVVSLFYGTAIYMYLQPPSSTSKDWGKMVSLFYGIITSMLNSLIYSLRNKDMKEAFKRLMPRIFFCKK
# Procedure, shortened: as §1
# [6] = test system: OR2BB
# Procedure, shortened: as §1
# Target sequence in this assay (as listed by the source): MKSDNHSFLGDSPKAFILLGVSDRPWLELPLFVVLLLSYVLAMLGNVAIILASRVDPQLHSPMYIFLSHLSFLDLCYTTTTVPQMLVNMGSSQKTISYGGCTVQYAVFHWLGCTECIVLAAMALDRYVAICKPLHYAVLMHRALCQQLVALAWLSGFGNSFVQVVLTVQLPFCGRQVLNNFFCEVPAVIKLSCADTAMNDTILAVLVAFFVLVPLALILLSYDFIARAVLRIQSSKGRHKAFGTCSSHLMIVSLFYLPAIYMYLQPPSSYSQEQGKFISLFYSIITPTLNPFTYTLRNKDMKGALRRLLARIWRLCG
# [7] = test system: OR2BB; remark: listed apart in the source
# Procedure, shortened: as §1
# Target sequence in this assay (as listed by the source): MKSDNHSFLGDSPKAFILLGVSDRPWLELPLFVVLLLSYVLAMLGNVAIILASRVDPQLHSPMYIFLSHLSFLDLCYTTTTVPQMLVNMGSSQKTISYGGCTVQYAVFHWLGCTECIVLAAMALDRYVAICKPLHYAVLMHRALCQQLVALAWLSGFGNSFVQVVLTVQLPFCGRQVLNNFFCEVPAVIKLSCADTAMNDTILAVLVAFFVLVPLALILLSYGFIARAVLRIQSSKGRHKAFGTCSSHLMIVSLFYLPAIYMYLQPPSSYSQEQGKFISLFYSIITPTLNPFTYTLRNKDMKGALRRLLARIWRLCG
# [8] = test system: OR2BB; remark: listed apart in the source
# Procedure, shortened: as §1
# Target sequence in this assay (as listed by the source): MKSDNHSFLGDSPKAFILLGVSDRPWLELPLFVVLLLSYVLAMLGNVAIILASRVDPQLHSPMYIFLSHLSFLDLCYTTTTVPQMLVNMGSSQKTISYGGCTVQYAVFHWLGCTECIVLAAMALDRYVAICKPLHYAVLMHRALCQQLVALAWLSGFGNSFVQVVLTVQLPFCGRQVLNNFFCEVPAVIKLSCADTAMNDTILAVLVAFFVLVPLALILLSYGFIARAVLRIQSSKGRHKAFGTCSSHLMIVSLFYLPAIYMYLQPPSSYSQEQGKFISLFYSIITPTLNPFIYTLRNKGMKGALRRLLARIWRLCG
# [9] = test system: OR2BB; remark: listed apart in the source
# Procedure, shortened: as §1
# Target sequence in this assay (as listed by the source): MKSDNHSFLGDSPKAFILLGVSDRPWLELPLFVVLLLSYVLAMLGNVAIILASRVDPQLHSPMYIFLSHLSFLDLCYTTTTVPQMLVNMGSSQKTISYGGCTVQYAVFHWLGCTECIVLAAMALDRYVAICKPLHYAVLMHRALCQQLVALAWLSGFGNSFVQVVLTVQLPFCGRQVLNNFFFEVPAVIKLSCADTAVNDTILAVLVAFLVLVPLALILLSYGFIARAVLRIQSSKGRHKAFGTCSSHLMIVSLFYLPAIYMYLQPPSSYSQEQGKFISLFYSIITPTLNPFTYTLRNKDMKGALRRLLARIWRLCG
# [10] = test system: OR2BB; remark: listed apart in the source
# Procedure, shortened: as §1
# Target sequence in this assay (as listed by the source): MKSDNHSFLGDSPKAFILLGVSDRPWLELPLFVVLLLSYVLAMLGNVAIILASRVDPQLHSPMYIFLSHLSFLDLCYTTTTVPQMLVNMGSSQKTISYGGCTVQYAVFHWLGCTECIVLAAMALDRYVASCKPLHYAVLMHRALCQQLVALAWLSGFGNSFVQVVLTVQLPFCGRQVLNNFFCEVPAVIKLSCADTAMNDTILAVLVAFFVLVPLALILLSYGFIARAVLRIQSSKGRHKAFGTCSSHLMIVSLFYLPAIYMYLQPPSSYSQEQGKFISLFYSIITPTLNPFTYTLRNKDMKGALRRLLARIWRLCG
# 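Note: active if original authors judged signal statistically different from baseline.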
# Sequence of OR2B6 (Homo sapiens) (P58173 whole entry): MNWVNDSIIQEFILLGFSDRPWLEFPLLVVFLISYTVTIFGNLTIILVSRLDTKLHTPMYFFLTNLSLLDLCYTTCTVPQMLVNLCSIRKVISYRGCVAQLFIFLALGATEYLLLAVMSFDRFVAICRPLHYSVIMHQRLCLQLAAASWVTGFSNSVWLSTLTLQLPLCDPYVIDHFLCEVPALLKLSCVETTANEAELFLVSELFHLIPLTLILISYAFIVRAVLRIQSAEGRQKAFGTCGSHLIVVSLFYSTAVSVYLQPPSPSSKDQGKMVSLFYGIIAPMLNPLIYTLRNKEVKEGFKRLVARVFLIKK
# Sequence of OR2B2 (Homo sapiens) (Q9GZK3 whole entry): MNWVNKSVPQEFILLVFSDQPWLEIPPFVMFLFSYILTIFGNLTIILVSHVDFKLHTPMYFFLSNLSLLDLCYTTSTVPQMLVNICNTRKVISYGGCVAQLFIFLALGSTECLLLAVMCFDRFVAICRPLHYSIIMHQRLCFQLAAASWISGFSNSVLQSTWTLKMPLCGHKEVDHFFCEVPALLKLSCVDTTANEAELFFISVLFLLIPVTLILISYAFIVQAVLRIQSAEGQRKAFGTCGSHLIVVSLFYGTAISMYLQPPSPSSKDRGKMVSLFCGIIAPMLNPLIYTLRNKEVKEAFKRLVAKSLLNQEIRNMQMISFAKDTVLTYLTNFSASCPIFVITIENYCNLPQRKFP
smiles,measurement,setting,value
Cc1c([N+](=O)[O-])c(C)c([N+](=O)[O-])c(C(C)(C)C)c1[N+](=O)[O-],odorant receptor agonist call,[1],inactive
same,odorant receptor agonist call,[2],inactive
same,odorant receptor agonist call,[3],inactive
same,odorant receptor agonist call,[4],inactive
C=CCc1ccccc1,odorant receptor agonist call,[4],inactive
C=CCc1ccc(OC)cc1,odorant receptor agonist call,[5],inactive
C=CCOC(=O)Cc1ccccc1,odorant receptor agonist call,[1],inactive
same,odorant receptor agonist call,[2],inactive
same,odorant receptor agonist call,[5],inactive
same,odorant receptor agonist call,[3],inactive
same,odorant receptor agonist call,[6],inactive
same,odorant receptor agonist call,[7],inactive
same,odorant receptor agonist call,[4],inactive
O=c1cc(O)c2ccccc2o1,odorant receptor agonist call,[4],inactive
CCC1CCC(=O)O1 (stereo not drawn),odorant receptor agonist call,[4],inactive
O=CC=Cc1ccccc1,odorant receptor agonist call,[1],active
same,odorant receptor agonist call,[5],inactive
same,odorant receptor agonist call,[6],inactive
same,odorant receptor agonist call,[8],inactive
same,odorant receptor agonist call,[7],inactive
same,odorant receptor agonist call,[9],inactive
same,odorant receptor agonist call,[10],active
O=Cc1ccccc1,odorant receptor agonist call,[5],inactive
